The source made the active and inactive calls. The calls are words filed in the database; no cut-off is given here.

Data set [1] addresses T1, Sterol O-acyltransferase 2 (Homo sapiens) (UniProt O75908).
T1 sequence (whole entry): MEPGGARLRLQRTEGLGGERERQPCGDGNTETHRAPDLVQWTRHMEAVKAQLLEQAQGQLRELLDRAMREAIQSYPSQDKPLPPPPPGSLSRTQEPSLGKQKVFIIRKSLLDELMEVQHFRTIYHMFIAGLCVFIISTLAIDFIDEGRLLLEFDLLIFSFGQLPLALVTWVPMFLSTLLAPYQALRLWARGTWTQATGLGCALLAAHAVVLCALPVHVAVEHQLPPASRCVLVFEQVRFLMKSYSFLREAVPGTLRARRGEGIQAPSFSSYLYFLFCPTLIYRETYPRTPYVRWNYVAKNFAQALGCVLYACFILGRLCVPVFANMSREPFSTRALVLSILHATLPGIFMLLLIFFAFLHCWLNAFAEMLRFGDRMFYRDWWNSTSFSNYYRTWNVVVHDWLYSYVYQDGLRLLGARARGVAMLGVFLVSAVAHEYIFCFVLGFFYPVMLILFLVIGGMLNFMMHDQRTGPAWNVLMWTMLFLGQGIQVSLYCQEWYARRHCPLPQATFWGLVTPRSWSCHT
In words: Inhibition of human ACAT2 expressed in CHO cells assessed as inhibition of [3H]oleate-induced cholesterol ester accumulation. The format is cell-based. The gist of the method:
(§1)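 CHO cells overexpressing human ACAT-1 or ACAT-2 were incubated 24 h in medium with 10% fetal calf serum, 0.1 mM [3H]oleate-BSA and the indicated compound concentrations. [3H]cholesteryl ester was separated by TLC and radioactivity measured. Repeated three times.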

Data set [2] addresses T2, Sterol O-acyltransferase 1 (Homo sapiens) (UniProt P35610).
T2 sequence (whole entry): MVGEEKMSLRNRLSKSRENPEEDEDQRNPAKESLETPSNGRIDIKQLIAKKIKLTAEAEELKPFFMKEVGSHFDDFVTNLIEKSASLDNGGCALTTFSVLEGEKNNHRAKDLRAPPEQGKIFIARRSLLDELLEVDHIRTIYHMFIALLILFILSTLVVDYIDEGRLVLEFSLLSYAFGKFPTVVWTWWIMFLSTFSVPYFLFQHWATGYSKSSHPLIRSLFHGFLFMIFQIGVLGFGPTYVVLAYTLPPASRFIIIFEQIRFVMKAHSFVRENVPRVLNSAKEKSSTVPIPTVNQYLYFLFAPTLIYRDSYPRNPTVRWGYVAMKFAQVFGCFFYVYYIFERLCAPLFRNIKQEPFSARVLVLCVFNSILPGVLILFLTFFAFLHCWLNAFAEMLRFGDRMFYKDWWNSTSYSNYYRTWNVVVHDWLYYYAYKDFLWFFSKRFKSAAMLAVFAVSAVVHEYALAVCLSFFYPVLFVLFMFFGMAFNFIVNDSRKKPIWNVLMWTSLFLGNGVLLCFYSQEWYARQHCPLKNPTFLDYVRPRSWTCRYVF
Description: Inhibition of human ACAT1 expressed in CHO cells assessed as inhibition of [3H]oleate-induced cholesterol ester accumulation. The format is cell-based. The gist of the method:
as §1

The test system of data set [3] is MDM. Description: Antihyperlipidemic activity in human MDM cell assessed as inhibition of acetule-LDL-induced cholesterol ester accumulation after 5 hrs. It counts as functional, cell-based.
For data set [4], the system named is MDM. Description: Antihyperlipidemic activity in human MDM cell assessed as inhibition of acetule-LDL-induced cholesterol ester accumulation after 24 hrs. The format is functional, cell-based. The gist of the method:
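Human monocyte-derived macrophages were incubated 24 h with 50 µg/mL acetyl-LDL plus 0.1 mM [3H]oleate conjugated to BSA, with or without compound. [3H]cholesteryl ester was separated by TLC and counted by radioscanner. Three independent experiments; means ± SD.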

The subject of data set [5] is Mus musculus. In words: Antiatherogenesis in apoE deficient mouse assessed as reduction in aortic lesions at 100 mg/kg qd. The format is functional, Aorta. Also on record: scale not given: the % may be the effect or the level left. The gist of the method:
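ApoE-deficient mice given diet with or without compound at 100 mg/kg/day for 90 days, n = 10 per group. Aortic sinus cross sections stained with oil red O and viewed at ×200. Cross-sectional lesion area was quantified and compared with untreated controls.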

Data set [6] relates to Mus musculus. In words: Antihyperlipidemic in apoE deficient mouse assessed as reduction in triglyceride level at 100 mg/kg qd after 90 hrs. It counts as functional. Also on record: scale not given: the % may be the effect or the level left. As to conditions: in the assay text read “after 90 days” for “after 90 hrs”. The gist of the method:
(§2)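 ApoE-deficient mice were fed diets with or without compound (100 mg/kg/day) for 90 days, n = 10 per group. Plasma total cholesterol, LDL cholesterol and triglyceride were then measured. Data are means ± SD.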

Data set [7] is described as follows: Cytotoxicity against human MDM cells at 100 uM. It counts as cell-based.
Data set [8] concerns Mus musculus. Description: Antihyperlipidemic in apoE deficient mouse assessed as reduction in total cholesterol level at 100 mg/kg qd after 90 hrs. It counts as functional. Set-up: scale not given: the % may be the effect or the level left. The conditions noted are these: in the assay text read “after 90 days” for “after 90 hrs”. The gist of the method:
as §2

The subject of data set [9] is Mus musculus. In words: Antihyperlipidemic in apoE deficient mouse assessed as reduction in LDL cholesterol level at 100 mg/kg qd after 90 hrs. The format is functional. Set-up: scale not given: the % may be the effect or the level left. As to conditions: in the assay text read “after 90 days” for “after 90 hrs”. The gist of the method:
as §2

For `C[C@@H]1[C@H]2[C@H](C[C@H]3[C@@H]4CC[C@H]5C[C@@H](O)CC[C@]5(C)[C@H]4CC[C@]23C)O[C@@]12NC[C@@H](CO)C[C@@H]2O`, the Activity result (in [1]; in data set [2]; with MDM [3]) was “Dose-dependent effect” in each case. Further, in the data set on MDM [4], the result was Active.

Take `CC(=O)O[C@H]1C[C@H](CO[C@@H]2O[C@H](CO)[C@@H](O)[C@H](O)[C@H]2O)CN[C@@]12O[C@H]1C[C@H]3[C@@H]4CC[C@H]5C[C@@H](O[C@@H]6O[C@H](CO)[C@H](O[C@@H]7O[C@H](CO)[C@@H](O)[C@H](O[C@@H]8OC[C@@H](O)[C@H](O)[C@H]8O)[C@H]7O[C@H]7O[C@H](CO)[C@@H](O)[C@H](O)[C@H]7O)[C@H](O)[C@H]6O)CC[C@]5(C)[C@H]4CC[C@]3(C)[C@H]1[C@H]2C` [ESCULEOSIDE A]: the Activity is recorded as 52% in the data set on Mus musculus [5]; 45% in the data set with Mus musculus [6]; “Non-toxic” in data set [7]; 25% in the data set on Mus musculus [8]; 25% in the data set with Mus musculus [9]. In addition, the outcome in the data set on MDM [4] was Active.
